These results are taken from ChEMBL document CHEMBL1811828, “LuxR dependent quorum sensing inhibition by N,N'-disubstituted imidazolium salts” (Bioorg Med Chem, 2011).

Format in all cases: functional
Assay [1] concerns the target T1, Transcriptional activator protein LuxR (Aliivibrio fischeri) (UniProt P12746).
T1 sequence (whole entry): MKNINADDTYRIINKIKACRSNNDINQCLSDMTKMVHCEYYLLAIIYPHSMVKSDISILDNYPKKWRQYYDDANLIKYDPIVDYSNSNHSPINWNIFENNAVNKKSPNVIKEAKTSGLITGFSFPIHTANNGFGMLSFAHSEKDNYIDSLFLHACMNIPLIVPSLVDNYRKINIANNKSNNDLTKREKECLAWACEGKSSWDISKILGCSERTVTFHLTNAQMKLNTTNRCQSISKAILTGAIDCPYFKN
Kind of assay: Agonist activity at Vibrio fischeri LuxR assessed as activation of quorum sensing activation mediated bioluminescence.

The target of assay [2] is T2, Transcriptional activator protein LuxR (Aliivibrio fischeri, UniProt P12746).
T2 sequence (P12746 whole entry): T1 sequence (whole entry)
Kind of assay: Antagonist activity at Vibrio fischeri LuxR assessed as inhibition of 3-oxo-C6-HSL-induced quorum sensing activation mediated bioluminescence. The settings on record: for pIC50: read-out: IC50. A digest of the protocol:
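Bioluminescence induced with 200 nM 3-oxo-C6-HSL, with test compounds added. IC50 is the concentration that halves the induced light intensity. Values are means of three experiments with standard deviation.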

For assay [3], the system named is Aliivibrio fischeri. Kind of assay: Antimicrobial activity against Vibrio fischeri incubated overnight at 37 degC by disc diffusion assay. The procedure, abridged: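 Disk diffusion susceptibility assay following CLSI guidelines, with a kanamycin control disk. Compounds were tested at 20 μM, 200 μM, 2 mM and 20 mM. Inhibition zones were measured after overnight incubation at 37 °C, and the MIC was taken from these tested levels.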
On the technique in general: A growth-free zone around the sample is the usual read-out of agar diffusion tests.

pIC50: −log10 of the molar value. Calls of active or inactive are those of the source. No cut-off for these calls is given here.

The term pIC50 denotes the IC50 on a negative log10 scale, so that one unit is a factor of ten. Take `CCCCCCCCCCCCCCCCn1cc[n+](C(c2ccccc2)c2ccccc2)c1`: the outcome in assay [1] was inactive. Also, in assay [2], the negative logarithm of the IC50 (pIC50) is 5.14.
For `CCCCCCCCn1cc[n+](C(c2ccc(Cl)cc2Cl)c2ccc(Cl)cc2Cl)c1`, the result in assay [1] was inactive. Further, the pIC50 in assay [2] is 5.05.
For `CCCCCCCCCCCCn1cc[n+](C(c2ccc(Cl)cc2)c2ccc(Cl)cc2)c1` the same measures were “inactive” and 5.21.
As for `CCCCCCCCCCCCCCn1cc[n+](C(c2ccc(Cl)cc2)c2ccc(Cl)cc2)c1`, in assay [1], the result was inactive. Besides, in assay [2], the pIC50 was 4.12.
Consider `CCCCCCCCCCn1cc[n+](C2CCCC2)c1`, for which the result in assay [1] was inactive. Also, in assay [2], the negative-log IC50 (pIC50) is 4.48.
Regarding `CCCCCCCCCCCCCCCCCCn1cc[n+](C(c2ccc(Cl)cc2)c2ccc(Cl)cc2)c1.[Br-]`, the outcome in assay [1] was inactive. In addition, the IC50 entry in assay [2] is “Not Active”.
Take `CCCCCCCCCCCCn1cc[n+](C(c2ccc(Cl)cc2Cl)c2ccc(Cl)cc2Cl)c1`: the result in assay [1] was inactive. Also, in assay [2], the pIC50 was 5.19.
Regarding `CCCCCCCCCCn1cc[n+](C2c3ccccc3-c3ccccc32)c1`, the outcome in assay [1] was inactive. The pIC50 in assay [2] is 5.40.
Consider `CCCCCCCCCCCCCCn1cc[n+](C2c3ccccc3-c3ccccc32)c1`, for which the outcome in assay [1] was inactive. Also, in assay [2], the pIC50 is 5.57.
Usually MIC stands for the least concentration at which growth counts as inhibited. Low readings indicate inhibition by little substance, high ones a need for much substance. Turning to `CCCCCCCCCCCCCCn1cc[n+](C2CCCC2)c1`, in assay [3], the MIC came to 200 µM. Further, the outcome in assay [1] was inactive. In addition, the negative-log IC50 (pIC50) in assay [2] was 5.47.
Consider `CCCCCCCCn1cc[n+](C2c3ccccc3-c3ccccc32)c1`, for which the result in assay [1] was inactive. In addition, the pIC50 in assay [2] is 4.46.
Take `CCCCCCCCCCn1cc[n+](C(c2ccc(Cl)cc2)c2ccc(Cl)cc2)c1`: in assay [1], the result was inactive. In addition, the negative logarithm of the IC50 (pIC50) in assay [2] was 5.24.
For the molecule `CCCCCCn1cc[n+](C(c2ccccc2)c2ccccc2)c1`, the result in assay [1] was inactive. Besides, the pIC50 in assay [2] is 3.82.
For `CCCCCCCCCCCCCCn1cc[n+](C(c2ccccc2)c2ccccc2)c1` the same measures were “inactive” and 5.28.
Consider `CCCCCCn1cc[n+](C(c2ccc(Cl)cc2)c2ccc(Cl)cc2)c1`, for which, in assay [1], the outcome was inactive. Moreover, the pIC50 in assay [2] is 4.20.
For `CCCCCCCCCCCCCCCCn1cc[n+](C2c3ccccc3-c3ccccc32)c1` the same measures were “inactive” and 4.83.
In the case of `CCCCCCCCCCCCn1cc[n+](C2c3ccccc3-c3ccccc32)c1`, the minimum inhibitory concentration (MIC) in assay [3] worked out at 200 µM. Further, the result in assay [1] was inactive. The negative logarithm of the IC50 (pIC50) in assay [2] is 5.85.
On to `CCCCCCCCCCn1cc[n+](C(c2ccccc2)c2ccccc2)c1`, for which the outcome in assay [1] was inactive. Further, in assay [2], the negative logarithm of the IC50 (pIC50) is 4.74.
For `CCCCCCCCn1cc[n+](C(c2ccccc2)c2ccccc2)c1`, the outcome in assay [1] was inactive. Besides, the negative logarithm of the IC50 (pIC50) in assay [2] is 4.12.
On to `CCCCn1cc[n+](C(c2ccccc2)c2ccccc2)c1.[Br-]`, for which the result in assay [1] was inactive. Also, the IC50 entry in assay [2] is on record as “Not Active”.
For `CCCCCCCCCCn1cc[n+](C(c2ccc(Cl)cc2Cl)c2ccc(Cl)cc2Cl)c1`, the result in assay [1] was inactive. Further, in assay [2], the negative-log IC50 (pIC50) is 5.31.
Take `CCCCCCCCCCCCCCn1cc[n+](C(c2ccc(Cl)cc2Cl)c2ccc(Cl)cc2Cl)c1.[Br-]`: in assay [1], the outcome was inactive. Moreover, the IC50 result in assay [2] is “Not Active”.
Consider `CCCCCCn1cc[n+](C(c2ccc(Cl)cc2Cl)c2ccc(Cl)cc2Cl)c1`, for which the result in assay [1] was inactive. Further, the pIC50 in assay [2] was 4.28.
`CCCCCCCCCCCCn1cc[n+](C2CCCC2)c1`: the result in assay [1] was inactive. In assay [2], the pIC50 was 4.96.
As to `CCCCCCCCCCCCCCCCCCn1cc[n+](C(c2ccc(Cl)cc2Cl)c2ccc(Cl)cc2Cl)c1.[Br-]`, the outcome in assay [1] was inactive. The IC50 entry in assay [2] is given as “Not Active”.
For `CCCCCCCCCCCCCCCCn1cc[n+](C2CCCC2)c1`, the result in assay [1] was inactive. Further, in assay [2], the pIC50 is 5.28.
For `CCCCCCCCn1cc[n+](C(c2ccc(Cl)cc2)c2ccc(Cl)cc2)c1`, the result in assay [1] was inactive. The pIC50 in assay [2] was 5.01.
Take `CCCCCCCCCCCCCCCCCCn1cc[n+](C2CCCC2)c1`: in assay [1], the result was inactive. Also, in assay [2], the pIC50 is 4.07.
`CCCCCCCCn1cc[n+](C2CCCC2)c1`: in assay [1], the outcome was inactive. In addition, the negative-log IC50 (pIC50) in assay [2] was 4.17.
On to `CCCCCCCCCCCCn1cc[n+](C(c2ccccc2)c2ccccc2)c1`, for which the MIC in assay [3] stood at 200 µM. Further, the outcome in assay [1] was inactive. Also, the pIC50 in assay [2] was 5.21.
